Tested on: HEK-293T
Assay: Multiplex assay against HEK293T
Format: toxicity, cell-based
Conditions: human
Outline: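 Hoechst33342, BioTracker Green Microtubule Cytoskeleton Dye, MitoTracker Red and Annexin V Alexa Fluor 680 were added to live cells at seeding, and imaging on a CQ1 microscope at 37°C and 5% CO2 followed compound addition. Gating by CellPathfinder machine learning separated cells into Hoechst high-intensity objects or normal cells, then normal cells into healthy, pyknosed or fragmented nuclei, then pyknosed cells into mitotic or apoptotic. Per cents of healthy-nucleus cells are reported for the tubulin, mitochondrial-mass and membrane-permeability phenotypes.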

[1] = 12 h, 1 µM, compound concentration 1 uM, replicate 1
[2] = 12 h, 1 µM, compound concentration 1 uM, replicate 2
[3] = 12 h, 10 µM, compound concentration 10 uM, replicate 1
[4] = 12 h, 10 µM, compound concentration 10 uM, replicate 2
[5] = 24 h, 1 µM, compound concentration 1 uM, replicate 1
[6] = 24 h, 1 µM, compound concentration 1 uM, replicate 2
[7] = 24 h, 10 µM, compound concentration 10 uM, replicate 1
[8] = 24 h, 10 µM, compound concentration 10 uM, replicate 2
[9] = 48 h, 1 µM, compound concentration 1 uM, replicate 1
[10] = 48 h, 1 µM, compound concentration 1 uM, replicate 2
[11] = 48 h, 10 µM, compound concentration 10 uM, replicate 1
[12] = 48 h, 10 µM, compound concentration 10 uM, replicate 2

## CN(C)C(=O)Cn1cc(-c2ccc(-c3nnc4ccccn34)cc2)cn1
[1]
  Population Apoptotic (%): 31%
  Population Fragmented Nuclei (%): 7%
  Population Healthy Nuclei (%): 80%
  Population Hoechst High Intensity Objects (%): 9%
  Population Membrane Permeable-Phenotype (%): 0%
  Population Mitochondria Different-Phenotype (%): 40%
  Population Mitotic Cells (%): 68%
  Population Normal (%): 90%
  Population Pyknosed Nuclei (%): 11%
  Population Tubulin-Different-Phenotype (%): 32%
  Total Cell Count: 432
[2]
  Population Apoptotic (%): 43%
  Population Healthy Nuclei (%): 79%
  Population Hoechst High Intensity Objects (%): 10%
  Population Mitochondria Different-Phenotype (%): 59%
  Population Mitotic Cells (%): 56%
  Population Normal (%): 89%
  Population Pyknosed Nuclei (%): 12%
  Population Tubulin-Different-Phenotype (%): 27%
  Total Cell Count: 337
[3]
  Population Apoptotic (%): 32%
  Population Fragmented Nuclei (%): 9%
  Population Healthy Nuclei (%): 76%
  Population Hoechst High Intensity Objects (%): 7%
  Population Membrane Permeable-Phenotype (%): 0%
  Population Mitochondria Different-Phenotype (%): 61%
  Population Mitotic Cells (%): 67%
  Population Normal (%): 92%
  Population Pyknosed Nuclei (%): 14%
  Population Tubulin-Different-Phenotype (%): 42%
  Total Cell Count: 427
[4]
  Population Apoptotic (%): 51%
  Population Fragmented Nuclei (%): 7%
  Population Healthy Nuclei (%): 80%
  Population Hoechst High Intensity Objects (%): 8%
  Population Mitochondria Different-Phenotype (%): 55%
  Population Mitotic Cells (%): 48%
  Population Normal (%): 91%
  Population Pyknosed Nuclei (%): 12%
  Population Tubulin-Different-Phenotype (%): 18%
  Total Cell Count: 356
[5]
  Population Apoptotic (%): 27%
  Population Fragmented Nuclei (%): 10%
  Population Healthy Nuclei (%): 77%
  Population Hoechst High Intensity Objects (%): 6%
  Population Membrane Permeable-Phenotype (%): 0%
  Population Mitochondria Different-Phenotype (%): 28%
  Population Mitotic Cells (%): 72%
  Population Normal (%): 93%
  Population Pyknosed Nuclei (%): 12%
  Population Tubulin-Different-Phenotype (%): 22%
  Total Cell Count: 595
[6]
  Population Apoptotic (%): 46%
  Population Fragmented Nuclei (%): 9%
  Population Healthy Nuclei (%): 82%
  Population Hoechst High Intensity Objects (%): 7%
  Population Mitochondria Different-Phenotype (%): 44%
  Population Mitotic Cells (%): 53%
  Population Normal (%): 92%
  Population Pyknosed Nuclei (%): 7%
  Population Tubulin-Different-Phenotype (%): 18%
  Total Cell Count: 447
[7]
  Population Apoptotic (%): 35%
  Population Fragmented Nuclei (%): 7%
  Population Healthy Nuclei (%): 78%
  Population Hoechst High Intensity Objects (%): 4%
  Population Membrane Permeable-Phenotype (%): 0%
  Population Mitochondria Different-Phenotype (%): 44%
  Population Mitotic Cells (%): 64%
  Population Normal (%): 95%
  Population Pyknosed Nuclei (%): 13%
  Population Tubulin-Different-Phenotype (%): 27%
  Total Cell Count: 506
[8]
  Population Apoptotic (%): 61%
  Population Fragmented Nuclei (%): 13%
  Population Healthy Nuclei (%): 79%
  Population Hoechst High Intensity Objects (%): 7%
  Population Mitochondria Different-Phenotype (%): 39%
  Population Mitotic Cells (%): 38%
  Population Normal (%): 92%
  Population Pyknosed Nuclei (%): 7%
  Population Tubulin-Different-Phenotype (%): 11%
  Total Cell Count: 425
[9]
  Population Apoptotic (%): 18%
  Population Fragmented Nuclei (%): 11%
  Population Healthy Nuclei (%): 81%
  Population Hoechst High Intensity Objects (%): 3%
  Population Membrane Permeable-Phenotype (%): 0%
  Population Mitochondria Different-Phenotype (%): 20%
  Population Mitotic Cells (%): 81%
  Population Normal (%): 96%
  Population Pyknosed Nuclei (%): 6%
  Population Tubulin-Different-Phenotype (%): 13%
  Total Cell Count: 946
[10]
  Population Apoptotic (%): 32%
  Population Healthy Nuclei (%): 80%
  Population Hoechst High Intensity Objects (%): 4%
  Population Mitochondria Different-Phenotype (%): 22%
  Population Mitotic Cells (%): 67%
  Population Normal (%): 95%
  Population Pyknosed Nuclei (%): 7%
  Population Tubulin-Different-Phenotype (%): 12%
  Total Cell Count: 572
[11]
  Population Apoptotic (%): 30%
  Population Fragmented Nuclei (%): 18%
  Population Healthy Nuclei (%): 74%
  Population Hoechst High Intensity Objects (%): 5%
  Population Membrane Permeable-Phenotype (%): 0%
  Population Mitochondria Different-Phenotype (%): 24%
  Population Mitotic Cells (%): 69%
  Population Normal (%): 94%
  Population Pyknosed Nuclei (%): 6%
  Population Tubulin-Different-Phenotype (%): 14%
  Total Cell Count: 753
[12]
  Population Apoptotic (%): 37%
  Population Fragmented Nuclei (%): 14%
  Population Healthy Nuclei (%): 79%
  Population Hoechst High Intensity Objects (%): 2%
  Population Mitochondria Different-Phenotype (%): 27%
  Population Mitotic Cells (%): 62%
  Population Normal (%): 97%
  Population Pyknosed Nuclei (%): 5%
  Population Tubulin-Different-Phenotype (%): 12%
  Total Cell Count: 616

— ChEMBL document CHEMBL5058577, “EUbOPEN Chemogenomics Library 2 (Multiplex)” (2022)
